Test results: the array DNA melting data of Ke et al. (doi:10.1101/2024.01.08.574731)

Experiments:
[1] = melting temperature; fluorescence melt of hairpins on a sequencing array, two-state fit, raised by 9.35 °C to match UV melts; details: sodium 0.088 M
Method in brief: (§1)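 Cy3 signals were normalised both to pre-quench Cy3 and to control constructs. They came from library hairpins carrying annealed Cy3 and quencher oligos on a sequenced MiSeq flow cell, imaged in 50 mM Na-HEPES pH 8.0, 25 mM NaCl, in 2.5 °C steps up to 60 °C. Bootstrapped two-state fits gave melting temperature and folding enthalpy, and four replicates were combined by inverse variance. Fitted temperatures were then raised by 9.35 °C to match UV melts.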

[2] = folding enthalpy; higher = less favourable; fluorescence melt of hairpins on a sequencing array, two-state fit; details: sodium 0.088 M
Method in brief: as §1

Sequence	Tm [1] [°C]	folding enthalpy [2] [kJ/mol]
GCTCTAGGAAACTGGAGC ((((.((....)).))))	49.6	-150
GCTCTCCGAAAGGAAGC (((.(((....))))))	47.8	-108
GCTCTCGAAAGAGAAAGC ((((((....)))..)))	40	-94.5
GCTCTCGAAAGAGCAAGC ((((((....)))..)))	42.9	-50.9
GCTCTCGAAAGAGGAAGC ((((((....)))..)))	38.4	-78.7
GCTCTCGGAAACGAGAAC (.(((((....))))).)	41.8	-66.9
GCTCTCGGAAACGAGGGC ((.((((....)))).))	58.7	-167
GCTCTCTCGAAAGAGAGC (((..(((....))))))	60.3	-112
GCTCTGAAAAGAGC (((((....)))))	57.8	-90.6
GCTCTGCGAAAGCAAAGC (((.(((....))).)))	46.1	-125
GCTCTGCGAAAGCAATGC ((..(((....)))..))	31.6	-43.9
GCTCTGCGAAAGCACCGC ((..(((....)))..))	31.8	-36.8
GCTCTGCGAAAGCAGCGC ((.((((....)))).))	57.6	-72.3
GCTCTGCGAAAGCATTGC ((..(((....)))..))	40.5	-59.3
GCTCTGCGAAAGCCAAGC (((..((....))..)))	34.8	-58.1
GCTCTGCGAAAGCCGGGC ((.(.((....)).).))	41.7	-84.1
GCTCTGCGAAAGCGGTGC ((.(.((....)).).))	54.4	-79.3
GCTCTGGGAAACTAGAGC (((((.(....).)))))	49.7	-213
GCTCTTCGAAAGAAAAGC (((.(((....))).)))	34.6	-131

Sequence	Tm [1] [°C]	folding enthalpy [2] [kJ/mol]
GCTCTTCGAAAGAACAGC (((.(((....))).)))	34.7	-93
GCTGAACGAAAGTTTAGC (((.(((....))).)))	53	-132
GCTGAAGAAATTCAGC ((((((....))))))	54.5	-157
GCTGAAGGAAACCTCAGC (((((.(....).)))))	47	-156
GCTGAAGGAAACTTCGGC ((.((((....)))).))	51.3	-207
GCTGAAGGAAACTTTGGC ((..(((....)))..))	33	-83.6
GCTGACCGAAAGGTAGC (((.(((....))))))	51.7	-107
GCTGACCGAAAGGTTAGC (((.(((....))).)))	58.9	-141
GCTGACGAAAGTCCCAGC ((((((....)))..)))	36.7	-59.5
GCTGACGAAAGTCTGAGC ((((((....)))..)))	43.5	-84.3
GCTGACGGAAACGCCAGC ((((.((....)).))))	55.3	-176
GCTGACGGAAACGTTAGC (((.(((....))).)))	53.6	-180
GCTGACGGAAACGTTGGC ((..(((....)))..))	47	-114
GCTGAGCGAAAGCACTGC ((.(.((....)).).))	49.5	-83.6
GCTGAGCGAAAGCGTAGC (((..((....))..)))	62	-91
GCTGAGCGAAAGCTAAGC (((.(((....))).)))	56.1	-211
GCTGAGCGAAAGCTCCGC ((.((((....)))).))	57.7	-82.3
GCTGAGCGAAAGCTGGGC ((..(((....)))..))	50.3	-82.6
GCTGAGCGAAAGCTTGGC ((..(((....)))..))	55.4	-87.2
